# High-throughput results deposited in PubChem by Johns Hopkins Ion Channel Center.
# hERG protect – hERG rescue from dofetilide block, primary screen, cell-based, CHO-hERG, FluxOR thallium flux, dofetilide IC70; Voltage-gated inwardly rectifying potassium channel KCNH2 (Homo sapiens), Q12809; dofetilide IC70 present; activation (rescue from dofetilide block), less the hit threshold, % at 10 µM; actives 0.51% (n = 310,000);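 active = activation above the mean of controls blocked by dofetilide plus 5 SD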;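 also: thallium influx through hERG after potassium depolarization seen as dye fluorescence rise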
# Target sequence (Q12809 whole entry, looked up): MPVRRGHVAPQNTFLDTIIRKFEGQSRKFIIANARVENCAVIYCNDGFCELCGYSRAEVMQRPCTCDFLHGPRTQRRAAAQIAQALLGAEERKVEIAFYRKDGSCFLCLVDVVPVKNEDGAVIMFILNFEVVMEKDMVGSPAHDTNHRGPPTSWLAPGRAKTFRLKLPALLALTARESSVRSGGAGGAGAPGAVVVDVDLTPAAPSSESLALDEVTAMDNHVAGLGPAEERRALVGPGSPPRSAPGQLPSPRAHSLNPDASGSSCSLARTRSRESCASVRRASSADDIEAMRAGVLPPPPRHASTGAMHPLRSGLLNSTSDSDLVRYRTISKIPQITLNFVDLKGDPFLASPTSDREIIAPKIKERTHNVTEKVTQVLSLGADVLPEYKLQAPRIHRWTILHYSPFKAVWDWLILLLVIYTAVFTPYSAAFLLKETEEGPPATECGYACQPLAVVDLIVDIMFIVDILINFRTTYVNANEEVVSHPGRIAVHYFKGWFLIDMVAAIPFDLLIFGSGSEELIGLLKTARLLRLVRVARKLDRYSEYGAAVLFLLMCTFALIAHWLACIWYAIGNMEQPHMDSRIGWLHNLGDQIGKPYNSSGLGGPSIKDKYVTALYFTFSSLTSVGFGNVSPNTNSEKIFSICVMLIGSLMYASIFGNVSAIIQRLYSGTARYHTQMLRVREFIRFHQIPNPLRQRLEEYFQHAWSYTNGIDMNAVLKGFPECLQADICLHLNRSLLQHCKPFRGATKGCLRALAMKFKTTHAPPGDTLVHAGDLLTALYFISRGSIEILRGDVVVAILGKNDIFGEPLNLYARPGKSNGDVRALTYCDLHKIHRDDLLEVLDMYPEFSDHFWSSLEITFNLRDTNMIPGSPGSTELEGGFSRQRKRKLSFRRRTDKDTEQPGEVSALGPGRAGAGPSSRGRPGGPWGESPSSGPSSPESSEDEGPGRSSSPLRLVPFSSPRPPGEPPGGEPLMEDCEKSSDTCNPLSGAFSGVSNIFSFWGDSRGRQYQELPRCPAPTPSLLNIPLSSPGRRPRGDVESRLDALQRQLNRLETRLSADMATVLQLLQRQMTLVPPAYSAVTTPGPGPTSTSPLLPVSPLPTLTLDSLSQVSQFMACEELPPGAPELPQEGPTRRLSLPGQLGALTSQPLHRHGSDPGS
# KCNK3 inh – human KCNK3 channel inhibitors, primary screen, CHO cells, FluxOR thallium flux, B-score; FluxOR fluorescence; stronger effect = lower value; B-score at 10 µM; AID 602410, 2012; actives 0.84% (n = 340,000);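 active = B-score under library mean minus 4 SD, starting fluorescence ratio at most library mean plus 5 SD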;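 also: more negative B-score means stronger inhibition of thallium flux through KCNK3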
# Kir21 block – inhibitors of mouse Kir2.1 inward-rectifier potassium channel | HEK293-Kir2.1, FluxOR thallium flux fluorescence; stronger effect = lower value | Inward rectifier potassium channel 2 (Mus musculus), P35561 | AID 1672, 2009 | B-score at 10 µM | actives 0.85% (n = 310,000);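 active = fluorescence ratio B-score at or below minus 3 SD of library scores, with starting-brightness B-score within 2 SD, cut at about -4.2 in these data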;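 also: channel flux triggered by added potassium and thallium sulfate stimulus; B-score of peak minus minimum fluorescence over baseline after thallium stimulus; more negative B-score means stronger Kir2.1 block with less thallium influx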
# KCNQ1 block – inhibitors of human KCNQ1 channel, primary screen, cell-based, thallium flux, high-throughput. actives 1.3% (n = 310,000). CHO-K1 KCNQ1, FluxOR thallium flux fluorescence; stronger effect = higher value. B-score at 10 µM;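 active = compounds whose thallium flux B-score, printed positive for inhibition, exceeds three library SD while starting fluorescence stays within three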;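 also: channel opened by potassium depolarization with thallium stimulus after 20 min compound exposure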
# KCNK9 inh – KCNK9 potassium channel inhibitors, primary screen, HEK293 cells, thallium flux; FluxOR thallium flux fluorescence; stronger effect = lower value; AID 488922, 2010; actives 1.2% (n = 310,000); Potassium channel subfamily K member 9 (Homo sapiens), Q9NPC2; B-score at 10 µM;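 active = ratio B-score over 3 SD below the library mean, with starting fluorescence within 5 SD of its mean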;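 also: negative B-score means less thallium flux so channel inhibition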
# KCNQ1 act – potentiators or activators of KCNQ1 channel, primary screen, cell-based, thallium flux, high-throughput; Potassium voltage-gated channel subfamily KQT member 1 (Homo sapiens), P51787; CHO-K1 KCNQ1, thallium flux FluxOR fluorescence; stronger effect = higher value; B-score at 10 µM; actives 0.35% (n = 310,000);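 active = fluorescence ratio B-score, a plate-corrected score, at least three library SD, with initial intensity B-score within 5 SD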
#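 System: CHO-K1 cells stably expressing KCNQ1 / Medium: assay buffer for compound exposure, DMSO matched across wells / Reagent: thallium- and potassium-containing depolarizing buffer / Compound: one concentration, matched DMSO / Incubation: 20 min compound pretreatment at room temperature / Measured by: kinetic FluxOR fluorescence, 10 s baseline plus 110 s post-stimulus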
# KCNK3 confirm – retest of human KCNK3 channel inhibitors, confirmation, CHO cells, FluxOR thallium flux, triplicate | shares compounds with KCNK3 inh | FluxOR fluorescence; 0% buffer, 100% carvedilol maximal block | ratio percent of control, % at 10 µM | actives 99% (n = 2,400);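 active = ratio percent of control, averaged over triplicates, above buffer control mean plus 5 SD, cut at about 64% in these data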;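 also: ratio is the fluorescence rise from min to max over baseline after thallium stimulus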
# KCNK3 noninduced – thallium flux inhibition in non-induced cells, primary screen, counter-screen for KCNK3 inhibitor project, cell-based, non-induced KCNK3 line, FluxOR thallium, triplicate. shares compounds with KCNK3 inh. non-induced KCNK3 parental cells; stronger effect = lower value. thallium flux ratio (lower = more inhibition) at 10 µM. actives 40% (n = 2,400);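 active = thallium flux ratio, averaged over three wells, more than 5 SD below the buffer control mean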;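 also: host cells are CHO cells without KCNK3 induction; ratio is peak minus trough fluorescence over baseline then normalized to buffer controls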
# The depositor's hits bear a star; i = inactive; nt = no result shown. Most compounds without a hit are left out; they make up all but 3.7% or so of the library.
SMILES,hERG protect,KCNK3 inh,Kir21 block,KCNQ1 block,KCNK9 inh,KCNQ1 act,KCNK3 confirm,KCNK3 noninduced
Cc1cccc(NC(=O)NC2CCCc3ccccc32)c1 (stereo not given),-18,-9.4*,0.8,i,i,i,121*,0.14*
COc1cc(NC(=O)CCCNC(=O)c2ccc(Cl)cc2)cc(OC)c1OC,-5,i,-0.67,i,i,i,nt,nt
CN1CCN(C2Cc3cc(F)ccc3Sc3ccc(Cl)cc32)CC1 (stereo not given),-14,-10*,-1.8,i,i,i,114*,i
Cc1nn(C(C)(C)C)c(OC(=O)C2CCCC2)c1S(=O)(=O)c1ccccc1,-5,-9.9*,-1.6,i,i,i,90*,i
COc1ccc(-c2[nH]ncc2CN(C)C(C)c2cccs2)c(F)c1 (stereo not given),-4,-9.5*,-2.2,i,i,i,101*,i
Cc1cccc(N(CC(=O)Nc2ccccc2-c2ccccc2)S(=O)(=O)c2ccccc2)c1C,-2,i,-0.22,i,i,i,nt,nt
COc1ccc(OC)c(/C=C/C(=O)N2CCCc3ccccc32)c1,-10,-11*,0.01,i,i,i,113*,i
CCSc1nc2ccccc2n1Cc1cccc([N+](=O)[O-])c1,-4,-8.8*,0.09,i,i,i,95*,i
CC1(c2ccc3c(c2)OCO3)NC(=O)N(CC(=O)Nc2ccc(N3CCOCC3)cc2)C1=O (stereo not given),-10,i,0.18,i,i,i,nt,nt
CCCCNC(=O)N1CCOCCOCCN(C(=O)NCCCC)CCOCCOCC1,-12,i,-0.36,i,i,i,nt,nt
CCN(CC)c1ccc(S(=O)(=O)N(CC)CC)cc1NC(=O)C1CCCC1,-11,-9.4*,-0.21,i,i,i,97*,i
Cc1cc(C)c2nc3sc(C(=O)N4CCOCC4)c(N)c3cc2c1,-22,-11*,-1.4,i,i,i,115*,0.13*
CC(NCc1ccc(S(N)(=O)=O)cc1)C(=O)N1c2ccccc2CC1C (stereo not given),-9,i,0.89,i,i,i,nt,nt
CCn1c(SCC(=O)Nc2oc(-c3ccccc3)c(-c3ccccc3)c2C#N)nnc1-c1ccncc1,-11,-9.3*,0.73,i,i,i,118*,0.14*
COc1ccc(/C=C2\COc3ccccc3C2=O)c(OC)c1,-12,-9.6*,1.3,i,i,i,121*,i
C/C(=N/NC(=O)CNC(=O)c1ccncc1)c1ccco1,-11,i,-0.4,i,i,i,nt,nt
Clc1ccccc1/C=C/C=N/Nc1nc(N2CCOCC2)nc(N2CCOCC2)n1,-19,-10*,-0.47,i,i,i,94*,i
Cc1cc(Cl)ccc1NC(=S)NCc1ccccc1,-1,-9.5*,0.3,i,i,i,87*,i
Cc1ccc(S(=O)(=O)NCCn2cnc([N+](=O)[O-])n2)cc1,-13,i,0.61,i,i,i,nt,nt
CCN1/C(=C\C(=S)Nc2ccccc2)Sc2ccccc21,-14,-9.8*,0.14,i,i,i,110*,i
CC(=O)c1cccc(NC(=O)C(C)OC(=O)c2ccc(-n3cnnn3)cc2)c1 (stereo not given),nt,i,nt,nt,nt,nt,nt,nt
CCN1C/C(=C\c2cc(OC)c(OC)c(OC)c2)C2=NN(c3ccccc3)C(c3cc(OC)c(OC)c(OC)c3)C2C1 (stereo not given),nt,i,nt,nt,nt,nt,nt,nt
CCc1ccc(CNC(=O)CCn2ccc3cc(S(=O)(=O)N4CCCC4)ccc32)cc1,-6,-10*,-1.3,i,i,i,117*,0.15*
CN(CC(=O)Nc1cccc(S(=O)(=O)N2CCCC2)c1)CC(=O)Nc1ccc(Cl)c(C(F)(F)F)c1,-14,-11*,0.02,i,i,i,128*,0.14*
C=CCn1c(SCC(=O)c2cccs2)nc2sc(CC)cc2c1=O,-9,-11*,0.04,i,i,i,128*,i
SMILES,hERG protect,KCNK3 inh,Kir21 block,KCNQ1 block,KCNK9 inh,KCNQ1 act,KCNK3 confirm,KCNK3 noninduced
Cc1ccc(-c2ccc(C(=O)NCc3ccccc3)o2)c2ccccc12,-10,i,0.21,i,i,i,nt,nt
CN(CC(=O)Nc1ccccc1Cl)C(=O)c1cc(-c2cccs2)nn1-c1ccccc1,-19,i,0.52,i,i,i,nt,nt
COc1ccc(/C(C)=N/NS(=O)(=O)c2cc(C)ccc2C)c(OC)c1,-8,-10*,0.63,i,i,i,97*,i
CCOc1ccccc1NC(=O)c1cc(-c2cc(OC)c(OC)c(OC)c2)nc2ccccc12,-21,-9.7*,0.8,i,i,i,132*,0.093*
O=C(O)C1C2C=CC(C2)C1C(=O)NCc1ccc2c(c1)OCO2 (stereo not given),-1,-8.9*,-0.58,i,i,i,90*,i
Cc1ccc(CNC(=O)C2CCCCC2C(=O)O)cc1 (stereo not given),-14,i,-0.36,i,i,i,nt,nt
Cc1onc(-c2ccccc2)c1CNS(=O)(=O)c1ccccc1,-9,i,-2.8,i,i,i,nt,nt
CCOC(=O)c1c(NC(=O)C2COc3ccccc3O2)sc(C)c1C (stereo not given),-5,-8.8*,-0.91,i,i,i,107*,0.14*
COc1ccccc1COC(=O)C(NC(=O)c1ccc(C)cc1)C(C)C (stereo not given),nt,i,nt,nt,nt,nt,nt,nt
Cc1onc(-c2ccccc2)c1-c1ccnn1S(=O)(=O)c1ccc(Cl)cc1,-11,-9.4*,-3.6,i,i,i,103*,i
CC(C)(C)NC(=O)c1ccc(Sc2ccccc2)c([N+](=O)[O-])c1,-9,-9*,1.4,i,i,i,119*,i
Cc1cc(O)c(S(=O)(=O)c2ccccc2)c(C)c1NS(=O)(=O)c1ccccc1,-7,i,-2.3,i,i,i,nt,nt
